Reference: ChEMBL document CHEMBL3779892, “Increasing the binding affinity of VEGFR-2 inhibitors by extending their hydrophobic interaction with the active site: Design, synthesis and biological evaluation of 1-substituted-4-(4-methoxybenzyl)phthalazine derivatives” (Eur J Med Chem, 2016)

Columns and labels:
Type in all cases: functional
NCI-H226 = test: Growth inhibition of human NCI-H226 cells at 10 uM after 48 hrs by sulforhodamine B assay; details: NCI-H226, 48 h, read-out: GI
Method in brief: (§1)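 Run at NCI on the 60-line panel. Cells grown in RPMI 1640 with 5% FBS and 2 mM L-glutamine, plated at 5000–40,000 cells/well by doubling time, and held 24 h at 37 °C before dosing. Drug (DMSO stock) given at a single final 10 µM in triplicate wells for 48 h. Adherent cells fixed with cold TCA (10% final), suspension cells with 16% TCA. SRB stain read at 515 nm. Percent growth from Tz, C and Ti.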

[1] = Growth inhibition of human BT549 cells at 10 uM after 48 hrs by sulforhodamine B assay; details: BT-549, 48 h, read-out: GI; method in brief: as §1
NCI-H322M = test: Growth inhibition of human NCI-H322M cells at 10 uM after 48 hrs by sulforhodamine B assay; details: read-out: GI; method in brief: as §1
[2] = Growth inhibition of human OVCAR5 cells at 10 uM after 48 hrs by sulforhodamine B assay; details: OVCAR-5, 48 h, read-out: GI; method in brief: as §1
[3] = Growth inhibition of human LOXIMVI cells at 10 uM after 48 hrs by sulforhodamine B assay; details: LOX IMVI, read-out: GI; method in brief: as §1
K562 = test: Growth inhibition of human K562 cells at 10 uM after 48 hrs by sulforhodamine B assay; details: K562, 48 h, read-out: GI; method in brief: as §1
[4] = Growth inhibition of human OVCAR3 cells at 10 uM after 48 hrs by sulforhodamine B assay; details: OVCAR-3, 48 h, read-out: GI; method in brief: as §1
MCF7 = test: Growth inhibition of human MCF7 cells at 10 uM after 48 hrs by sulforhodamine B assay; details: MCF7, 48 h, read-out: GI; method in brief: as §1
[5] = Growth inhibition of human RPMI8226 cells at 10 uM after 48 hrs by sulforhodamine B assay; details: RPMI-8226, 48 h, read-out: GI; method in brief: as §1
NCI-H23 = test: Growth inhibition of human NCI-H23 cells at 10 uM after 48 hrs by sulforhodamine B assay; details: NCI-H23, 48 h, read-out: GI; method in brief: as §1
[6] = Growth inhibition of human DU145 cells at 10 uM after 48 hrs by sulforhodamine B assay; details: DU-145, 48 h, read-out: GI; method in brief: as §1
MDA-MB-231 = test: Growth inhibition of human MDA-MB-231 cells at 10 uM after 48 hrs by sulforhodamine B assay; details: MDA-MB-231, 48 h, read-out: GI; method in brief: as §1
NCI-H522 = test: Growth inhibition of human NCI-H522 cells at 10 uM after 48 hrs by sulforhodamine B assay; details: NCI-H522, 48 h, read-out: GI; method in brief: as §1
[7] = Growth inhibition of human OVCAR4 cells at 10 uM after 48 hrs by sulforhodamine B assay; details: OVCAR-4, 48 h, read-out: GI; method in brief: as §1
[8] = Growth inhibition of human HOP92 cells at 10 uM after 48 hrs by sulforhodamine B assay; details: HOP-92, 48 h, read-out: GI; method in brief: as §1
[9] = Growth inhibition of human IGROV1 cells at 10 uM after 48 hrs by sulforhodamine B assay; details: IGROV-1, 48 h, read-out: GI; method in brief: as §1
T47D = test: Growth inhibition of human T47D cells at 10 uM after 48 hrs by sulforhodamine B assay; details: read-out: GI
Method in brief: (§2)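 NCI-60 panel, adherent cells grown in RPMI 1640 with 5% FBS and 2 mM L-glutamine, plated at 5000–40,000 cells/well and preincubated 24 h at 37 °C, 5% CO2. 10 µM final compound from DMSO stock, triplicate wells, 48 h. Fixed with cold TCA (10% final, 60 min, 4 °C) and stained with 0.4% SRB. Absorbance read at 515 nm; growth calculated against time-zero and control wells.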

[10] = Growth inhibition of human SNB75 cells at 10 uM after 48 hrs by sulforhodamine B assay; details: SNB-75, 48 h, read-out: GI; method in brief: as §1
[11] = Growth inhibition of human OVCAR8 cells at 10 uM after 48 hrs by sulforhodamine B assay; details: OVCAR-8, 48 h, read-out: GI; method in brief: as §1
[12] = Growth inhibition of human SF268 cells at 10 uM after 48 hrs by sulforhodamine B assay; details: SF-268, 48 h, read-out: GI; method in brief: as §1
MDA-MB-468 = test: Growth inhibition of human MDA-MB-468 cells at 10 uM after 48 hrs by sulforhodamine B assay; details: MDA-MB-468, 48 h, read-out: GI; method in brief: as §1
[13] = Growth inhibition of human NCI-ADR-RES cells at 10 uM after 48 hrs by sulforhodamine B assay; details: read-out: GI; method in brief: as §1
[14] = Growth inhibition of human UO31 cells at 10 uM after 48 hrs by sulforhodamine B assay; details: UO-31, 48 h, read-out: GI; method in brief: as §2
Malme-3M = test: Growth inhibition of human MALME-3M cells at 10 uM after 48 hrs by sulforhodamine B assay; details: read-out: GI; method in brief: as §1
ACHN = test: Growth inhibition of human ACHN cells at 10 uM after 48 hrs by sulforhodamine B assay; details: read-out: GI; method in brief: as §1
U-251 = test: Growth inhibition of human U251 cells at 10 uM after 48 hrs by sulforhodamine B assay; details: U-251, 48 h, read-out: GI; method in brief: as §2
[15] = Growth inhibition of human COLO205 cells at 10 uM after 48 hrs by sulforhodamine B assay; details: COLO 205, 48 h, read-out: GI; method in brief: as §1
KM12 = test: Growth inhibition of human KM12 cells at 10 uM after 48 hrs by sulforhodamine B assay; details: KM12, 48 h, read-out: GI; method in brief: as §1
SK-MEL-5 = test: Growth inhibition of human SK-MEL-5 cells at 10 uM after 48 hrs by sulforhodamine B assay; details: SK-MEL-5, 48 h, read-out: GI; method in brief: as §1
NCI-H460 = test: Growth inhibition of human NCI-H460 cells at 10 uM after 48 hrs by sulforhodamine B assay; details: NCI-H460, 48 h, read-out: GI; method in brief: as §1
786-0 = test: Growth inhibition of human 786-0 cells at 10 uM after 48 hrs by sulforhodamine B assay; details: 786-0, 48 h, read-out: GI; method in brief: as §1
A498 = test: Growth inhibition of human A498 cells at 10 uM after 48 hrs by sulforhodamine B assay; details: A498, 48 h, read-out: GI; method in brief: as §1
[16] = Growth inhibition of human SNB19 cells at 10 uM after 48 hrs by sulforhodamine B assay; details: SNB-19, 48 h, read-out: GI; method in brief: as §1
HT-29 = test: Growth inhibition of human HT-29 cells at 10 uM after 48 hrs by sulforhodamine B assay; details: HT-29, 48 h, read-out: GI; method in brief: as §1
[17] = Growth inhibition of human SF295 cells at 10 uM after 48 hrs by sulforhodamine B assay; details: SF-295, 48 h, read-out: GI; method in brief: as §1
[18] = Growth inhibition of human HCT15 cells at 10 uM after 48 hrs by sulforhodamine B assay; details: HCT-15, 48 h, read-out: GI; method in brief: as §1

| Structure (SMILES) | inhibition of growth at 10 µM (NCI-H226) | inhibition of growth at 10 µM [1] | inhibition of growth at 10 µM (NCI-H322M) | inhibition of growth at 10 µM [2] | inhibition of growth at 10 µM [3] | inhibition of growth at 10 µM (K562) | inhibition of growth at 10 µM [4] | inhibition of growth at 10 µM (MCF7) | inhibition of growth at 10 µM [5] | inhibition of growth at 10 µM (NCI-H23) | inhibition of growth at 10 µM [6] | inhibition of growth at 10 µM (MDA-MB-231) | inhibition of growth at 10 µM (NCI-H522) | inhibition of growth at 10 µM [7] | inhibition of growth at 10 µM [8] | inhibition of growth at 10 µM [9] | inhibition of growth at 10 µM (T47D) | inhibition of growth at 10 µM [10] | inhibition of growth at 10 µM [11] | inhibition of growth at 10 µM [12] | further results |
| --- | --- | --- | --- | --- | --- | --- | --- | --- | --- | --- | --- | --- | --- | --- | --- | --- | --- | --- | --- | --- | --- |
| COc1ccc(Cc2nnc(Nc3ccc(NC(=O)Nc4cccc(Cl)c4)cc3)c3ccccc23)cc1 | < 30% | < 30% | < 30% | < 30% | < 30% | 30% | < 30% | < 30% | 31% | < 30% | < 30% | < 30% | 57% | < 30% | < 30% | < 30% | 39% | < 30% | < 30% | < 30% | inhibition of growth at 10 µM (MDA-MB-468): < 30%; inhibition of growth at 10 µM [13]: < 30%; inhibition of growth at 10 µM [14]: < 30%; inhibition of growth at 10 µM (Malme-3M): < 30%; inhibition of growth at 10 µM (ACHN): 39%; inhibition of growth at 10 µM (U-251): < 30%; inhibition of growth at 10 µM [15]: < 30%; inhibition of growth at 10 µM (KM12): < 30%; inhibition of growth at 10 µM (SK-MEL-5): < 30%; inhibition of growth at 10 µM (NCI-H460): < 30%; inhibition of growth at 10 µM (786-0): 35%; inhibition of growth at 10 µM (A498): < 30%; inhibition of growth at 10 µM [16]: < 30%; inhibition of growth at 10 µM (HT-29): < 30%; inhibition of growth at 10 µM [17]: < 30%; inhibition of growth at 10 µM [18]: < 30% |
| COc1ccc(Cc2nnc(Nc3ccc(NC(=O)Nc4ccc(Cl)cc4)cc3)c3ccccc23)cc1 | < 30% | 37% | < 30% | < 30% | < 30% | < 30% | < 30% | 33% | 75% | < 30% | < 30% | 30% | 43% | < 30% | < 30% | < 30% | 37% | 49% | < 30% | < 30% | inhibition of growth at 10 µM (MDA-MB-468): < 30%; inhibition of growth at 10 µM [13]: < 30%; inhibition of growth at 10 µM [14]: < 30%; inhibition of growth at 10 µM (Malme-3M): < 30%; inhibition of growth at 10 µM (ACHN): 46%; inhibition of growth at 10 µM (U-251): 48%; inhibition of growth at 10 µM [15]: < 30%; inhibition of growth at 10 µM (KM12): 39%; inhibition of growth at 10 µM (SK-MEL-5): < 30%; inhibition of growth at 10 µM (NCI-H460): 110%; inhibition of growth at 10 µM (786-0): 58%; inhibition of growth at 10 µM (A498): 32%; inhibition of growth at 10 µM [16]: 39%; inhibition of growth at 10 µM (HT-29): 34%; inhibition of growth at 10 µM [17]: 52%; inhibition of growth at 10 µM [18]: 41% |
| COc1ccc(Cc2nnc(Nc3ccc(NC(=O)Nc4ccccc4Cl)cc3)c3ccccc23)cc1 | < 30% | < 30% | < 30% | < 30% | < 30% | < 30% | < 30% | 32% | 33% | < 30% | < 30% | < 30% | 33% | < 30% | < 30% | < 30% | 52% | < 30% | < 30% | < 30% | inhibition of growth at 10 µM (MDA-MB-468): < 30%; inhibition of growth at 10 µM [13]: < 30%; inhibition of growth at 10 µM [14]: < 30%; inhibition of growth at 10 µM (Malme-3M): < 30%; inhibition of growth at 10 µM (ACHN): < 30%; inhibition of growth at 10 µM (U-251): < 30%; inhibition of growth at 10 µM [15]: < 30%; inhibition of growth at 10 µM (KM12): < 30%; inhibition of growth at 10 µM (SK-MEL-5): < 30%; inhibition of growth at 10 µM (NCI-H460): < 30%; inhibition of growth at 10 µM (786-0): 41%; inhibition of growth at 10 µM (A498): 44%; inhibition of growth at 10 µM [16]: < 30%; inhibition of growth at 10 µM (HT-29): < 30%; inhibition of growth at 10 µM [17]: < 30%; inhibition of growth at 10 µM [18]: < 30% |
